# Assay outcomes (PubChem BioAssay)
# The list is not random: actives were taken first. Their share in the collection is about 3.9%.
# Jurkat NFkB inh = inhibitors of the PMA/ionomycin-induced NF-kB reporter in Jurkat cells | PMA/ionomycin-induced NF-kB luciferase reporter, luminescence | inhibition, % at 4 µM | 330,000 compounds, 0.53% hits | AID 435003; in the data active means inhibition above about 50%
# UPR CHOP act = activators of apoptotic arm of unfolded protein response (CHOP). CHO-CHOP luciferase reporter, UPR activation, luminescence; percent of tunicamycin response over DMSO baseline. activation, % at 10 µM. 330,000 compounds, 0.34% hits. AID 449763;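 active means at 10 µM dose, activation of 40% or more, normalized to positive control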
#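 measured by = luciferase luminescence | assay system = CHO-CHOP cells, stable luciferase reporter of PERK-eIF2a-CHOP signalling | amount = 500 reporter cells seeded per well | timing = 6 h compound exposure at 37 °C after overnight seeding | controls = positive tunicamycin 10 µg/mL, negative DMSO alone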
# Gli-Sufu antag = Gli-Sufu pathway antagonism; Sufu-KO-LIGHT fibroblasts, Gli luciferase reporter luminescence; inhibition, % at 5 µM; 340,000 compounds, 0.74% hits; AID 588413;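 active means inhibition above about 55%, limit read from the data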
# XBP1 UPR activ = activators of adaptive arm of unfolded protein response (XBP1) | CHO-XBP1 luciferase reporter, IRE1-XBP1 UPR activation, luminescence; percent of tunicamycin response, DMSO as zero | activation, % at 20 µM | 330,000 compounds, 0.33% hits;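 active means versus positive control, 20 µM dose yields 30% or more activation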
#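 Material – CHO cell line with stable XBP1 luciferase reporter · Buffer or medium – F12 plus 10% FBS · Compound – single point, 20 µM final compound, 1% DMSO · Schedule – 16-18 h cell attachment at 37 °C, then 6 h compound exposure · Signal – Steady-Glo luminescence read · Benchmarks – high control tunicamycin 10 µg/mL final, low control DMSO vehicle only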
# CHOP inh = CHOP inhibition in unfolded protein response; CHO-K1 CHOP-promoter luciferase, tunicamycin-induced, 15-18 h; inhibition, % at 10 µM; 220,000 compounds, 3.8% hits; AID 2732;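 active means compounds that reduced the stress-induced luciferase reporter signal by more than about 70% of percent inhibition, limit read from the data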
# 697 NFkB inh = lowers PMA/ionomycin-induced NF-kB signal in 697 B cells; 697 B-cell NF-kB luciferase reporter, 16 h; inhibition, % at 4 µM; 330,000 compounds, 0.33% hits; AID 435022; in the data active means inhibition above about 35%
# CHOP inh conf = confirmation of CHOP induction inhibitors; shares compounds with CHOP inh; CHO-CHOP promoter luciferase reporter, tunicamycin-induced, luminescence; inhibition, % at 10 µM; 2,100 compounds, 45% hits; AID 504437;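 active means mean of three repeat readings of reporter signal inhibition above a set limit, cut at about 70% in these data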
# A number is an active result; – = inactive; · = not tested or not shown.
SMILES,Jurkat NFkB inh,UPR CHOP act,Gli-Sufu antag,XBP1 UPR activ,CHOP inh,697 NFkB inh,CHOP inh conf
COc1ccc(C2=NN(c3ccccc3)C(c3cn(CCC(=O)O)nc3-c3ccccc3)C2)cc1 (configuration not stated),–,–,–,–,96.1,–,–
O=C(Cn1ncc(Cl)c(Cl)c1=O)NCC1CCCCC1,·,·,–,·,108.3,·,–
CCOc1cc(CNc2ccc(O)cc2)ccc1OCc1ccc(Cl)cc1Cl,–,–,–,–,103.3,–,111.6
COc1cc(/C=N/N(C)c2ccccc2)cc(Cl)c1O,–,–,–,–,97,–,–
Cc1nonc1NC(=O)CSc1nc(C23CC4CC(CC(C4)C2)C3)nc2ccccc12,–,–,–,–,100.1,–,–
CCOc1cccc(CNc2ccc(O)cc2)c1OCc1ccc(Cl)cc1,–,–,–,–,109.2,–,–
N#Cc1ccccc1S(=O)(=O)N1CCN(CC(=O)Nc2ccccc2C(=O)NC2CC2)CC1,–,–,–,–,·,–,·
Cc1ccc(S(=O)(=O)N2CCN(C(=O)COC(=O)Cc3cccc(C(F)(F)F)c3)CC2)c(C)c1,–,–,–,–,·,–,·
Cc1ccc(C(=O)C=CNNC(=O)c2ccccc2)cc1,–,–,–,–,·,–,·
N#Cc1nc(-c2ccc(F)cc2)oc1NCc1ccco1,–,–,–,–,–,–,·
COc1cccc(Nc2ncnc3c2cnn3-c2cccc(C)c2)c1,–,–,–,–,104.8,–,130.0
CCOc1ccc(S(=O)(=O)NCCC(=O)NCc2ccncc2)cc1,–,–,–,–,·,–,·
Cc1ccccc1OCC(=O)NNC(=O)c1ccc(-c2ccccc2)cc1,–,–,–,–,105,–,–
O=C(/C=C/c1cccc(Cl)c1)c1nc2ccccc2[nH]1,–,–,–,–,102.4,–,–
O=S(=O)(c1ccccc1)N1CCN=C1SCc1ccc(Cl)cc1,–,–,–,–,–,–,·
Nc1nc(Cl)cc(NCCc2ccc(O)cc2)n1,–,–,–,–,–,–,·
O=C(/C=C/c1ccncc1)c1ccc(NC(=O)c2ccccc2F)cc1,·,·,–,·,105.8,·,–
O=C(OCC(=O)c1ccc(Cl)cc1Cl)c1cnccn1,–,–,–,–,·,–,·
CCCCn1c(N)c(N(CCOC)C(=O)c2ccc3c(c2)C(=O)N(c2cc(C)ccc2C)C3=O)c(=O)[nH]c1=O,–,–,–,–,·,–,·
CCCC1/C(=N/O)CC(c2ccccc2)NC1c1ccccc1 (configuration not stated),–,–,–,–,105.5,–,–
CCOC(=O)Cc1cc(-c2ccccc2)nc2ccc3ccccc3c12,–,–,–,–,–,–,·
CCCc1nc(SCC(=O)Nc2ccccc2)c2c(=O)n(C)c(=O)n(C)c2n1,–,–,–,–,98.5,–,–
O=C(NCC(O)c1ccccc1)c1cccs1 (configuration not stated),–,–,–,–,·,–,·
S=C(Nc1ccc(Cl)c(Cl)c1)NC1CCN(Cc2ccccc2)CC1,–,–,–,–,105,–,–
O=c1[nH]c2ccc(S(=O)(=O)N3CCC(Cc4ccccc4)CC3)cc2o1,–,–,–,–,100,–,–
SMILES,Jurkat NFkB inh,UPR CHOP act,Gli-Sufu antag,XBP1 UPR activ,CHOP inh,697 NFkB inh,CHOP inh conf
O=C(Nc1ccc2oc(=O)ccc2c1)c1ccc(-c2cccc(Cl)c2)o1,–,–,–,–,100.5,–,–
CN1C(=O)/C(=C/c2cc(N=Nc3ccccc3)ccc2O)SC1=S,–,–,–,–,104.4,–,104.0
Cc1cc(C(=O)CSc2nnc(-c3cccs3)n2Cc2ccccc2)c(C)n1C,–,–,–,–,–,–,·
CCC(Cc1ccccc1)n1c(=S)[nH]c2ccccc2c1=O (configuration not stated),–,–,–,–,96.7,–,82.2
O=C(COc1ccc(Cl)cc1)Nc1ccccc1C(=O)NCc1ccco1,–,–,–,–,97.0,–,–
Cc1ccc(S(=O)(=O)N2CCN(C(=O)CCC(=O)NCc3cccc(C(F)(F)F)c3)CC2)cc1,–,–,–,–,·,–,·
CCOC(=O)N1CCC(N2CCN(S(=O)(=O)c3ccc4ccccc4c3)CC2)CC1,–,–,–,–,–,–,·
COC(=O)c1ccc(Cc2ccc(C(=O)OC)o2)o1,–,–,–,–,–,–,·
CCOC(=O)C1(Cc2cccc(OC)c2)CCCN(C(=O)CNC(C)=O)C1 (configuration not stated),–,–,–,–,·,–,·
O=C(Nc1ccc(F)cc1)c1ccccc1Oc1ccc(C(F)(F)F)cc1[N+](=O)[O-],–,–,–,–,106.1,–,–
CC1(C)CC(=O)C2=C(C1)NC(=O)CC2c1cc(F)ccc1F (configuration not stated),–,–,–,–,–,–,·
CCCn1c(/N=C/c2c[nH]c3ccccc23)nc2ccccc21,–,–,–,–,105,–,–
Cc1ccc(C(=O)/C=C\C(=O)c2ccc(C)cc2)cc1,·,·,–,·,102.3,·,–
O/N=C\c1ccc(-c2ccccc2)o1,–,–,–,–,–,–,·
Cc1cccc(Nc2nc(N)c([N+](=O)[O-])c(N3CCC(C)CC3)n2)c1,–,–,–,–,104,–,–
CN1C(=O)/C(=C/c2cccc(Cl)c2)Sc2ccc(C(=O)N3CCCC3)cc21,–,–,–,–,·,–,·
Cc1ccc(Cl)cc1NC(=O)CCC(=O)Nc1cc(Cl)ccc1C,–,–,–,–,100.3,–,–
NC(=O)c1ccc(NC(=O)CCCN2C(=O)NC3(CCCC3)C2=O)cc1,–,–,–,–,·,–,·
Cc1oc(=O)c(NC(=O)c2ccc(Cl)cc2)cc1C(=O)c1ccccc1,–,–,–,–,106,–,–
O=[N+]([O-])c1ccc(-c2ccc(C=Nc3cccc4ccccc34)o2)cc1,–,–,–,–,–,–,·
O=C(Cc1ccccc1)Nc1cccc(N2C(=O)C=CC2=O)c1,·,·,–,·,109.3,·,131.6
CC(C)(C)NC(=O)CSc1ccc(S(=O)(=O)N2CCOCC2)cn1,–,–,–,–,·,–,·
O=C(CN1C(=O)NC2(CCCCCC2)C1=O)N1CCN(c2ccccc2)CC1,–,–,–,–,·,–,·
O=C(COc1ccc2ccccc2c1Br)Nc1cccnc1,–,–,–,–,·,–,·
CC(C)CNS(=O)(=O)c1ccc(S(=O)(=O)N2CCN(C3CCCC3)CC2)cc1,–,–,–,–,·,–,·
CNc1nc(N/N=C/c2cc3c(cc2[N+](=O)[O-])OCO3)nc(Nc2ccccc2)n1,–,–,–,–,106,–,–
O=C(CSc1ccc(C(F)(F)F)cc1[N+](=O)[O-])Nc1ccccc1,–,–,–,–,96.7,–,–
COc1ccc(C(=O)/C=C/C(=O)N(CC(=O)NCCC(C)C)Cc2cccs2)c(O)c1,·,·,–,·,106,·,113
